# Assays:
# Format in all cases: ADME, organism-based
# [1] = Plasma clearance in Sprague-Dawley rat at 1 mg/kg, iv and 2 mg/kg, po
# In short: (§1)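 SD rat pharmacokinetics: 1 mg/kg iv and 2 mg/kg po. Plasma clearance and Vd were determined. Half-life came from the iv arm.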
# [2] = Volume of distribution at steady state in Sprague-Dawley rat at 1 mg/kg, iv and 2 mg/kg, po; conditions: in vivo, read-out: Vdss; in short: as §1
# [3] = Half life in Sprague-Dawley rat at 1 mg/kg, iv; set-up: dose 1 mg/kg, route intravenous; conditions: in vivo; in short: as §1
# [4] = Oral bioavailability in Sprague-Dawley rat at 2 mg/kg; conditions: in vivo; in short: as §1
# Rattus norvegicus = assay: Dose normalized AUC (0 to 24 hrs) in Sprague-Dawley rat at 2 mg/kg, po; set-up: dose 2 mg/kg, route oral; conditions: in vivo
# In short: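 Sprague–Dawley rats dosed orally at 2 mg/kg, alongside a separate 1 mg/kg iv arm. Plasma exposure was followed over 0–24 h after the oral dose. AUC was normalized to dose and expressed as μM h kg/mg.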
# [5] = Plasma concentration in Sprague-Dawley rat at 100 mg/kg, po after 6 hrs; set-up: dose 100 mg/kg, route oral
# In short: (§2)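 SD rats given a single 100 mg/kg oral dose, n=5. Plasma and whole brain were taken 6 h later. Drug concentrations were measured in both, the brain-to-plasma ratio was derived from them, and whole-brain Aβ42 was reported as percent change.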
# [6] = Drug level in Sprague-Dawley rat brain at 100 mg/kg, po after 6 hrs; set-up: dose 100 mg/kg, route oral; conditions: read-out: Drug uptake; in short: as §2
# [7] = Ratio of drug level in brain to plasma in Sprague-Dawley rat at 100 mg/kg, po after 6 hrs; set-up: dose 100 mg/kg, route oral; conditions: read-out: BPR; in short: as §2
# [8] = Plasma concentration in Sprague-Dawley rat at 60 mg/kg, po after 6 hrs; set-up: dose 60 mg/kg, route oral
# In short: (§3)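 Single 60 mg/kg oral dose in SD rats. Plasma and brain drug exposure and central Aβ42 were assessed 6 h post-dose.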
# [9] = Drug level in Sprague-Dawley rat brain at 60 mg/kg, po after 6 hrs; set-up: dose 60 mg/kg, route oral; conditions: read-out: Drug uptake; in short: as §3
clearance [1],Vd [2],half-life [3],bioavailability [4],AUC/dose (Rattus norvegicus),concentration at 6 h [5],concentration at 6 h [6],Kp at 6 h [7],concentration at 6 h [8],concentration at 6 h [9],Structure (SMILES)
24 mL/min/kg,7.1 L/kg,7.7 h,41%,1.4 µM·kg·h/mg,47 µM,56 µM,1.2,–,–,COc1cc(-c2cn(Cc3ccc(C(C)(C)C)cc3)nn2)ccc1-n1cnc(C)c1
13.7 mL/min/kg,2.8 L/kg,5.4 h,49%,2.6 µM·kg·h/mg,–,–,–,40 µM,9.4 µM,COc1cc(-c2cn(Cc3ccc(-c4nc5ccccc5o4)cc3)nn2)ccc1-n1cnc(C)c1

# Reference: ChEMBL document CHEMBL1817592, “Triazoles as γ-secretase modulators” (Bioorg Med Chem Lett, 2011)
